Screening results as filed in PubChem.
INS-1E ATP HTS: protection of INS-1E cells from cytokine death, primary screen, ATP luminescence, single point; INS-1E cytokine-induced death, 48 h; normalised: neutral wells 0, positive control 100; 20,000 compounds, 0.1% hits; AID 488910, 2010; protection from cytokine-induced ATP loss, % at 10 µM;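 active means mean replicate protection from cytokine-induced ATP loss at least 50% and at least 75% of replicates each reaching 50%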
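Test system: INS-1E rat cells | Quantity: 8000 cells per well | Medium: Phenol-red-free RPMI with 5% fetal bovine serum | Reagent: Cytokine cocktail of IFN-γ, TNF-α and IL-1β | Doses: One compound concentration, pin transfer | Timing: 48 h co-treatment, 10 min post-lysis read | Technique: Luminescent ATP assay (CellTiter-Glo)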
T cruzi HTS: inhibitors of intracellular Trypanosoma cruzi, primary screen, cell-based, plate reader, single point, set 2; intracellular Trypanosoma cruzi in host cells; activity score (inhibition), % at 5.01 µM; 22,000 compounds, 4.9% hits; in the data active means activity score above about 55%;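 further: parasites and compound incubated about four days before reading; 0% = median of neutral control wells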
YB-1 expression: inhibitors of YB-1 gene expression, primary screen, cell-based, fluorescence. U2OS, qRT-PCR YB-1 vs CDIP delta delta Cp, 16 h; hits give high values; zero = DMSO, each unit about twofold. delta delta Cp (YB-1 minus CDIP) (concentration not given with the values). 30,000 compounds, 0.37% hits. AID 434959, 2010;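 active means delta delta Cp rounded down to an integer at or above 3, about 3 SD of DMSO wells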;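 further: higher means less YB-1 transcript or more CDIP transcript relative to DMSO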
The depositor's hits bear a star. Only a selection was taken, and hits are over-represented in it overall.

`C[C@H](CO)N1C[C@H](C)[C@H](CN(C)S(=O)(=O)c2cn(C)cn2)Oc2ccc(NC(=O)Cc3cn(C)c4ccccc34)cc2C1=O` gave INS-1E ATP HTS 7, T cruzi HTS 6 and YB-1 expression -0.74.
`O=C1O[C@@H](c2ccccc2)[C@@H](c2ccccc2)N2[C@@H](c3ccc(OCCO)cc3)[C@]3(C(=O)Nc4ccc(C#CC5(O)CCCCCC5)cc43)[C@@H](C(=O)NC[C@H](O)c3ccccc3)[C@H]12` gave YB-1 expression 0.28.
Screening C[C@H]1CN([C@@H](C)CO)C(=O)Cc2cc(NS(=O)(=O)c3ccc(F)cc3)ccc2O[C@H]1CN(C)Cc1ccc(-c2ccccc2)cc1 returned INS-1E ATP HTS -28, T cruzi HTS 30 and YB-1 expression -0.14.
`C[C@H](CO)N1C[C@H](C)[C@H](CN(C)C)Oc2c(NC(=O)c3ccncc3)cccc2C1=O` gave INS-1E ATP HTS 13, T cruzi HTS -23 and YB-1 expression 3.6*.
C[C@@H]1CN([C@@H](C)CO)C(=O)c2cccc(NS(=O)(=O)c3cccs3)c2O[C@@H]1CN(C)Cc1ccc(C(=O)O)cc1 was read as INS-1E ATP HTS 2, T cruzi HTS -13 and YB-1 expression 0.56.
`C[C@H]1CN([C@@H](C)CO)C(=O)Cc2cc(NC(=O)Nc3cccc4ccccc34)ccc2O[C@@H]1CN(C)Cc1ccc(Oc2ccccc2)cc1` gave INS-1E ATP HTS -20, T cruzi HTS 70* and YB-1 expression 0.11.
For COc1cccc(-c2cnc3c(c2)C(=O)N([C@H](C)CO)C[C@H](C)[C@H](CN(C)S(C)(=O)=O)O3)c1 the results were T cruzi HTS 4 and YB-1 expression -0.23.
Cc1ccccc1/C=N/NC(=O)CCCCCCC(=O)Nc1ccccc1O was read as INS-1E ATP HTS 1, T cruzi HTS 5 and YB-1 expression -0.37.
COc1ccc(NC(=O)Nc2cccc3c2O[C@H](CN(C)Cc2ccc(C(=O)Nc4ccccc4N)cc2)[C@@H](C)CN([C@H](C)CO)C3=O)cc1 was read as INS-1E ATP HTS 9, T cruzi HTS 37 and YB-1 expression -0.68.
For C[C@@H]1CN([C@@H](C)CO)C(=O)c2cccc(NC(=O)CCCCCC(=O)Nc3ccccc3N)c2O[C@@H]1CN(C)S(=O)(=O)c1ccc(Cl)cc1 the results were INS-1E ATP HTS -18, T cruzi HTS 56* and YB-1 expression 0.11.
For C[C@H]1CN([C@@H](C)CO)C(=O)c2cc(NC(=O)Nc3ccc(C(F)(F)F)cc3)ccc2O[C@H]1CN(C)Cc1ccc2c(c1)OCO2 the results were T cruzi HTS 34* and YB-1 expression 0.45.
For C[C@H](CO)N1C[C@H](C)[C@H](CN(C)Cc2ccccc2)Oc2c(NC(=O)c3ccc(-c4nccs4)cc3)cccc2C1=O the results were INS-1E ATP HTS -3, T cruzi HTS -24 and YB-1 expression -0.09.
Screening C[C@H](CO)N1C[C@H](C)[C@H](CN(C)CC2CC2)Oc2c(NS(=O)(=O)c3cn(C)cn3)cccc2C1=O returned INS-1E ATP HTS 1, T cruzi HTS -7 and YB-1 expression 0.22.
For C[C@H](CO)N1C[C@H](C)[C@H](CN(C)C)Oc2ncc(-c3cc4ccccc4o3)cc2C1=O the results were T cruzi HTS 85* and YB-1 expression 0.21.
For C=CS(=O)(=O)c1ccc(OC)c(N)c1 the results were YB-1 expression 0.44.
Screening C[C@@H]1CN([C@H](C)CO)C(=O)c2cccc(NC(=O)C3CCOCC3)c2O[C@@H]1CN(C)C(=O)NC1CCCCC1 returned INS-1E ATP HTS 4, T cruzi HTS -25 and YB-1 expression 11*.
Screening C[C@@H]1CN([C@@H](C)CO)C(=O)c2cccc(NC(=O)Nc3ccc(C(F)(F)F)cc3)c2O[C@@H]1CN(C)C(=O)Nc1cccc2ccccc12 returned INS-1E ATP HTS -59, T cruzi HTS -27 and YB-1 expression 0.46.
For C[C@H](CO)N1C[C@H](C)[C@H](CN(C)S(=O)(=O)c2ccc(Cl)cc2)Oc2ccc(NS(=O)(=O)c3ccccc3)cc2C1=O the results were T cruzi HTS 62* and YB-1 expression 0.21.
`C[C@H]1CN([C@@H](C)CO)C(=O)Cc2cc(NC(=O)Nc3ccc(F)cc3)ccc2O[C@H]1CN(C)C(=O)Nc1ccccc1` gave INS-1E ATP HTS -2, T cruzi HTS -14 and YB-1 expression -1.2.
For C[C@@H]1CN([C@@H](C)CO)C(=O)Cc2cc(NC(=O)CCC(F)(F)F)ccc2O[C@@H]1CN(C)Cc1ccc(Oc2ccccc2)cc1 the results were INS-1E ATP HTS -62, T cruzi HTS 9 and YB-1 expression -0.038.
Screening COc1ccc(CN(C)C[C@H]2Oc3ccc(NC(=O)Cc4cn(C)c5ccccc45)cc3CC(=O)N([C@H](C)CO)C[C@H]2C)cc1 returned INS-1E ATP HTS -7, T cruzi HTS 14 and YB-1 expression 0.004.
`C[C@@H]1CN([C@H](C)CO)C(=O)c2cccc(NC(=O)c3nc4ccccc4s3)c2O[C@H]1CN(C)S(=O)(=O)c1ccccc1` gave INS-1E ATP HTS -11, T cruzi HTS 28 and YB-1 expression -0.33.
`C[C@@H]1CN([C@H](C)CO)C(=O)Cc2cc(NC(=O)Nc3ccc4c(c3)OCO4)ccc2O[C@H]1CN(C)Cc1ccccc1` gave INS-1E ATP HTS -8, T cruzi HTS -15 and YB-1 expression -0.016.
C[C@H](CO)N1C[C@H](C)[C@H](CN(C)S(=O)(=O)c2ccc(Oc3ccccc3)cc2)OCc2cnnn2CCCC1=O was read as INS-1E ATP HTS 8, T cruzi HTS 70* and YB-1 expression 0.24.
C[C@@H]1CN([C@H](C)CO)C(=O)c2cccc(NS(=O)(=O)c3ccc(F)cc3)c2O[C@@H]1CN(C)S(=O)(=O)c1ccc(F)cc1 was read as INS-1E ATP HTS 2, T cruzi HTS 16 and YB-1 expression -0.42.
Screening C[C@@H]1CN([C@@H](C)CO)C(=O)c2cccc(NC(=O)c3nc4ccccc4s3)c2O[C@@H]1CN(C)S(=O)(=O)c1ccc(Cl)cc1 returned INS-1E ATP HTS -58, T cruzi HTS 55 and YB-1 expression 0.083.
Screening O=C(N/N=C/c1ccc([N+](=O)[O-])s1)c1ccccn1 returned INS-1E ATP HTS 12, T cruzi HTS 7 and YB-1 expression 0.031.
`CCc1ccc(CN2CCN(Cc3ccc4c(c3)OCO4)CC2)cc1` gave YB-1 expression -0.15.
`COc1ccc(CN(C)C[C@@H]2Oc3ccc(NC(=O)Cc4cn(C)c5ccccc45)cc3CC(=O)N([C@H](C)CO)C[C@H]2C)cc1` gave INS-1E ATP HTS -8, T cruzi HTS 65* and YB-1 expression -0.18.
C[C@H](CO)N1C[C@H](C)[C@@H](CN(C)S(=O)(=O)c2ccc(Cl)cc2)Oc2c(NC(=O)c3nc4ccccc4s3)cccc2C1=O was read as INS-1E ATP HTS -6, T cruzi HTS 66* and YB-1 expression -0.14.
